Screening results from PubChem.
Sampled rows, rich in hits. Any-hit rate of the full collection: about 0.7%.
FN deposition inh – fibronectin deposition inhibition; AH1F fibroblasts, Alexa488-fibronectin deposition fluorescence, overnight; inhibition, % at 12.6 µM; AID 743247; 350,000 tested, 0.086% active;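 active = mean inhibition across replicates of 30% or more, regardless of how many single replicates reach that level; inconclusive = mean under 30% yet at least half of replicates reach 30%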;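 also: positive control wells lacked labelled fibronectin entirely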
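test system = AH1F fibroblasts assembling fluorescent fibronectin matrix | quantity = 10000 AH1F cells per well | buffer or medium = DMEM plus 2% serum, read in PBS | doses = single dose, pinned | incubation = 1 h cell attachment, overnight exposure to compound and label | detection = fluorescence at 485 nm excitation, 525 nm emission | read-out basis = inhibition from reduced deposited-fibronectin fluorescence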
RAD54 inh – blocks human RAD54 Holliday junction branch migration; inhibition, % at 10.4 µM; AID 602329; 360,000 tested, 0.14% active; FAM/BHQ fluorescence; Q92698;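 active = mean normalized replicate activity at least 40 and at least half of replicates scoring 40 or more; inconclusive = only one of the two criteria met; inactive = mean below 40 and under half of replicates reaching 40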;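 also: 0% = median of neutral control wells and 100% = median of positive control wells; inhibitors cause a drop in the FAM fluorescence signal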
Target sequence (Q92698 whole entry, looked up): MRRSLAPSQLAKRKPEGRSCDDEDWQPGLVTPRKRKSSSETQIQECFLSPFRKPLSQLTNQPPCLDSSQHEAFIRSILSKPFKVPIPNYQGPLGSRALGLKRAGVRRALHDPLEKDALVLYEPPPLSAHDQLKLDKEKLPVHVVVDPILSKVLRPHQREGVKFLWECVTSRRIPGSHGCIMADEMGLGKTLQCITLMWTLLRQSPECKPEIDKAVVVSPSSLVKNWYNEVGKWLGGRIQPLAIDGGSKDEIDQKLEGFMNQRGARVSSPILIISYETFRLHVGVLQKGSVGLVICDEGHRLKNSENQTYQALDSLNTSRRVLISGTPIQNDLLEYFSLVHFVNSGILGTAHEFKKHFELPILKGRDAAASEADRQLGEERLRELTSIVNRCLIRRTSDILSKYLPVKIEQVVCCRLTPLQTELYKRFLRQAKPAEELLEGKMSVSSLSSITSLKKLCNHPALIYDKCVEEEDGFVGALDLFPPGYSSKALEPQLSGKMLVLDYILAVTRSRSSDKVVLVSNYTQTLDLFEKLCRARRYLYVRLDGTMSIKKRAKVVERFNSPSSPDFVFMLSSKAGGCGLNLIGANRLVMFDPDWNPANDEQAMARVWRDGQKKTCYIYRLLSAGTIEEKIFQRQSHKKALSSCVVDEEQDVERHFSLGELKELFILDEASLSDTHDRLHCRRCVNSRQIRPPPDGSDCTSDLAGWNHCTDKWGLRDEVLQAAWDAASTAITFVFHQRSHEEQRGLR
Glyco luc inh – N-linked glycosylation inhibition | D54 ERlucT glycosylation luciferase reporter, 24 h; percent of 100 nM tunicamycin response | reporter increase, % at 12.5 µM | 360,000 tested, 0.23% active | AID 588692;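 active = mean luciferase reporter signal, scaled so untreated is 0 and the glycosylation-blocking control 100, at or above a set limit in every replicate; inconclusive = mean reaches the limit but not every replicate does; inactive = mean below the limit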;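 also: luciferase carries N-glycosylation sites so blocking glycosylation raises the light; 0% = median of neutral control wells and 100% = median of 100 nM tunicamycin wells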
RAD52 inh – RAD52 (human) annealing inhibition; P43351; recombinant RAD52 DNA annealing, FRET fluorescence; inhibition, % at 18.7 µM; 360,000 tested, 0.46% active; AID 651710;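 active = every replicate showing at least 50% inhibition; inconclusive = mean inhibition at least 50% but not in every replicate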
CaV13 FRET inh – Primary screen for inhibitors of IQ motif and Ca2+-dependent inactivation inhibitor domain binding in CACNA1D, Förster resonance energy transfer in living cells, …. HEK cells, CFP/YFP FRET ICDI-IQ, plate reader, 10 min; percent FRET-ratio fall versus neutral wells. inhibition, % at 12.3 µM. 340,000 tested, 0.098% active;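 active = mean replicate inhibition of at least 30% and at least 1% of replicates passing that level; inconclusive = only one of the two criteria is met; inactive = neither criterion is met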;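 also: 0% = median of the neutral control wells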
DNA binder FP – DNA binding artifact in RAD52 counter-screen | 1,000 tested, 8% active | Salmon sperm DNA/acridine orange FP displacement | shares compounds with RAD52 inh | AC50, µM;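 active = fitted half-maximal concentration for signal loss at or below twice the highest dose tested, in every separate run, actives reach about 64 µM in these data; inconclusive = runs disagree, or flat partial signal loss, or poor fit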
Numbers without * were called inactive; i = inactive; u = inconclusive; x = no result shown.

SMILES	FN deposition inh	RAD54 inh	Glyco luc inh	RAD52 inh	CaV13 FRET inh	DNA binder FP
CCOc1ccc2[nH]c3c(c2c1)CNCC3	-8	25	2	55*	-21	i
Nc1ccc(Nc2nc(-c3ccncc3)cs2)cc1	x	-12	-10	-9	-7	x
Nc1ccc(CCn2ccnc2)cc1	1	4	4	51*	-13	i
CCCC#Cc1ccc2c(c1)O[C@H](CN(C)C(=O)c1ccccc1)[C@@H](C)CN([C@@H](C)CO)S2(=O)=O	-8	5	x	21	x	x
C[C@H]1CCCCO[C@H](CN(C)C(=O)Nc2ccc3c(c2)OCO3)[C@@H](C)CN([C@@H](C)CO)C(=O)c2cc(NC(=O)c3ccncc3)ccc2O1	-11	1	x	0	x	x
CN(C)CCCOc1ccc(-c2cc3nc(NCc4cccnc4)n(C)c(=O)c3s2)cn1	7	46	-3	60*	-5	i
Cc1ccc(S(=O)(=O)NCC[C@@H]2CC[C@@H](NS(=O)(=O)c3ccccc3Cl)[C@@H](CO)O2)cc1	7	-3	x	-2	x	x
Cc1sc2nc(CN3CCCCC3)nc(Nc3ccc4c(c3)OCCO4)c2c1C	7	x	1	72*	-1	i
CN1[C@@H]2c3ccc(-c4ccccc4F)c(=O)n3C[C@@H]2[C@@H](CO)[C@@H]1C(=O)NCc1ccncc1	x	2	x	-4	x	x
CCCNC(=O)N1CC2(CN(S(=O)(=O)CC)C2)c2c([nH]c3cc(OC)ccc23)[C@H]1CO	x	x	x	12	x	x
O=C(NCCNC(=O)c1ccccc1)c1ccccc1	10	19	0	53*	0	i
NC(N)=N/N=C/c1ccc(OCc2ccccc2Cl)cc1	x	13	-13	27	-9	i
COc1cc(NCCCCC(C)N)c2nccc(C)c2c1 (stereo not drawn)	0	10	-1	76*	-6	i
O=C(CN1CCCCC1)Nc1ccc(N2CCCCCC2)cc1	-3	x	-5	62*	8	i
NC(N)=Nc1ccc(C=C2C=Cc3ccccc32)cc1	-7	x	-2	66*	-3	i
CC[C@H](C)Cc1cn([C@@H](CCCN=C(N)N)C(=O)NCCCCCCCCCCC(=O)N2CCNCC2)nn1	5	12	0	52*	-10	i
O=C(NCCc1c[nH]c2ccccc12)/C(=C\c1ccco1)NC(=O)c1ccco1	5	2	1	-13	-2	x
O=C(Nc1ccc(F)cc1)N[C@H]1CC[C@H](CCn2cc(-c3ccc(F)cc3)nn2)O[C@H]1CO	x	1	x	4	x	x
C[C@@H]1CCCCO[C@H](CN(C)Cc2ccncc2)[C@@H](C)CN([C@@H](C)CO)C(=O)c2cc(NC(=O)c3ccccc3)ccc2O1	x	-10	x	10	x	x
CO[C@H]1CN(C)C(=O)c2ccc(NC(=O)C3CC3)cc2OC[C@@H](C)N(Cc2ccncc2)C[C@H]1C	7	6	x	3	x	x
CCN(CC)CCNC(=O)c1nn(-c2ccc(Cl)cc2)c2c1CCc1cc(OC)ccc1-2	-16	x	2	66*	-6	i
C[C@@H]1CCCCO[C@H](CN(C)C(=O)Cc2ccccc2)[C@@H](C)CN([C@H](C)CO)C(=O)c2cc(NC(=O)NC3CCCCC3)ccc2O1	x	-43	x	x	x	x
CN(C)CC(=O)N1[C@@H]2c3ccc(-c4ccccc4)c(=O)n3C[C@H]1[C@H](CO)[C@H]2C(=O)N1CCCCC1	x	10	x	1	x	x
Cc1ccc2nc(-c3ccc(SCC(=O)Nc4nc(C)cs4)nc3)[nH]c2c1	x	1	-4	x	-6	x
CCN(CC)CCNc1cc(C)c(C#N)c2nc3ccccc3n12	6	27	7	-84	-20	x
SMILES	FN deposition inh	RAD54 inh	Glyco luc inh	RAD52 inh	CaV13 FRET inh	DNA binder FP
CC(=O)N(CCN(C)C)c1nc2cc3c(cc2s1)OCCO3	7	38	1	55*	-7	i
C[C@H](CO)N1C[C@H](C)[C@H](CN(C)C(=O)Nc2cccc3ccccc23)Oc2ccc(NC(=O)C3CCCCC3)cc2CC1=O	-1	0	x	4	x	x
COc1cccc2[nH]c3c(=O)[nH]cnc3c12	3	-4	2	-13	-20	x
COc1ccc(NC(=O)Nc2ccc3c(c2)CC(=O)N([C@@H](C)CO)C[C@@H](C)[C@H](CN(C)Cc2ccc(C(=O)O)cc2)O3)cc1	x	-5	x	3	x	x
Nc1ccc(Nc2ccncc2)cc1	12	31	-3	69*	-18	i
N#Cc1cccc2c1-c1ccccc1/C2=N/NC(N)=S	x	x	7	x	x	x
COc1ccc(-c2c(-c3ccccc3)c(C(=O)C(=O)NCCCN(C)C)n3ccc4cc(OC)c(OC)cc4c23)cc1OC	10	81*	-8	94*	-15	i
CCCC(=O)Nc1ccc2c(c1)C(=O)N(C)C[C@@H](OC)[C@@H](C)CN(CCc1ccccc1)[C@H](C)CO2	16	-6	x	-2	x	x
COc1cc(OC)cc(C2=Cc3ccccc3C(CC(C)=O)N2c2ccc(C#CC3(N)CCCCC3)cc2)c1 (stereo not drawn)	-2	x	x	91*	-10	i
CCOC(=O)c1c(-c2ccccc2)oc2ccc(OCC)cc12	10	3	-1	x	-4	x
Cc1cc2cc(CNC(=O)c3cccc([N+](=O)[O-])c3)ccc2n1C	2	6	0	54*	-4	i
COc1cccc(NC(=O)Nc2ccc3c(c2)OC[C@H](C)NC[C@H](C)[C@@H](OC)CN(C)C3=O)c1	7	x	x	5	x	x
CC(C)C[C@@H]1CN=C(N)N1C[C@@H]1CCCN1C[C@@H](C(C)C)N1C[C@@H](Cc2ccccc2)N(CCc2ccc(Cl)c(Cl)c2)C1=N	0	10	1	51*	-3	i
CN1C(=O)c2cccc3c(S(N)(=O)=O)ccc1c23	6	-4	4	-3	-7	x
CN(C)c1cccc2cccc(N(C)C)c12	1	-4	4	93*	-3	i
CCN1CCCC1CNC(=O)c1cc(N)ccc1OC (stereo not drawn)	-10	32	-2	90*	3	i
OC(CN1CCCCC1)Cn1c2ccccc2c2cc(Br)ccc21 (stereo not drawn)	1	45	1	58*	-21	i
C[C@@H]1CN([C@@H](C)CO)C(=O)c2cc(-c3ccccc3)cnc2O[C@@H]1CN(C)C(=O)c1ccccn1	x	2	x	-3	x	x
CCOc1ccc2nc(NCCNC(=O)Nc3ccccc3)c(C#N)cc2c1	-4	11	12	x	-10	x
CN1CCN(CCCNC(=O)c2ccc(/C=C3/Sc4ccccc4N(Cc4cccc(Cl)c4)C3=O)cc2)CC1	22	10	-9	68*	-1	i
